Publication PMC9444296 (Investigative Radiology, 2022)
“Also recorded” adds a separate entry of the source.

Experiments:
[1] = Plasma stability, rat plasma; type: in vitro ADME; settings: 0.5 mM, 37°C, HPLC; for average remaining percentage of intact MT218: n = 2
How it was run: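 Test compound at 0.5 mM was incubated in human, rat or dog plasma at 37°C for up to 48 h, with PBS as control. Samples were mixed with methanol, centrifuged, and the intact compound was quantified by analytical reversed-phase (C18) HPLC.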

[2] = Metabolic pathway study in human liver microsomes; type: in vitro ADME; settings: 1 μM, 2 hours
[3] = test system: PC3 human prostate cancer xenografts; experiment: Contrast-enhanced MRI of PC3 prostate tumor xenografts in rats; type: in vivo, rat; settings: PC3 tumors in rats, 3 T, n = 6
How it was run: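 Male rats carried subcutaneous flank xenografts of 4 × 10⁶ PC3 or 8 × 10⁶ LNCaP cells in Matrigel-PBS (1:1) and were imaged once tumours exceeded 100 mm³. Scans used 1 mm slices, 2 averages and a 128 × 128 matrix. The same tumour-bearing rats were reused across agents and doses, with a clinical Gd agent at 0.1 mmol Gd/kg as comparator.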

[4] = Pharmacokinetics in SD rats; type: in vivo, rat; settings: for AUC: AUC 0-4h; for AUC / AUCINF / C0 / Cl / MRT / T1/2 / Vz: Gd by ICP-MS, NCA, n = 3
How it was run: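 SD rats (3/sex) received a single IV dose of 0.04, 0.1 or 0.2 mmol/kg. Jugular blood was drawn predose and at 2, 5, 10, 15, 30 and 45 min and 1, 2, 3 and 4 h. Parameters were derived by noncompartmental analysis.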

[5] = Pharmacokinetics in beagle dogs; type: in vivo, dog; settings: for AUC: AUC 0-6h; for AUC / AUCINF / C0 / Cl / MRT / T1/2 / Vz: Gd by ICP-MS, NCA, n = 3
beagle dogs = experiment: Single and repeated dose toxicity and toxicokinetics in beagle dogs; type: in vivo, dog; settings: for accumulation ratio AUC0–24h (D14)/AUC0–24h (D1) of Gd: 14 days
How it was run: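 GLP study in beagle dogs aged 6–7 months (M 7.34–10.58 kg, F 6.50–9.87 kg). Dosing was a single IV 0.70 mmol/kg or daily IV 0.07, 0.21 or 0.70 mmol/kg/d for 2 weeks, with saline placebo and a 2-week recovery. Clinical observation, organ weights and macro/microscopic histopathology were done. Gd accumulation ratio was AUC0–24h(D14)/AUC0–24h(D1).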

[6] = SD rat ♀, 0.04 mmol/kg single IV
[7] = SD rat ♀, 0.1 mmol/kg single IV
[8] = SD rat ♀, 0.2 mmol/kg single IV
[9] = SD rat ♂, 0.04 mmol/kg single IV
[10] = SD rat ♂, 0.1 mmol/kg single IV
[11] = SD rat ♂, 0.2 mmol/kg single IV
[12] = beagle dog ♀, 0.04 mmol/kg single IV
[13] = beagle dog ♀, 0.1 mmol/kg single IV
[14] = beagle dog ♀, 0.2 mmol/kg single IV
[15] = beagle dog ♂, 0.04 mmol/kg single IV
[16] = beagle dog ♂, 0.1 mmol/kg single IV
[17] = beagle dog ♂, 0.2 mmol/kg single IV

ZD2-N3-Gd(HP-DO3A) [MT218]
average remaining percentage of intact MT218 ([1]; 1 h): 74.87% | average remaining percentage of intact MT218 ([1]; 3 h): 20.54% | average remaining percentage of intact MT218 ([1]; 6 h): 4.61% | average remaining percentage of intact MT218 ([1]; 28 h): 0% | average remaining percentage of intact MT218 ([1]; 48 h): 0% | enzymatic degradation half-life (t1/2) [1]: 97.8 min | MT218 remaining ([2]; CYP1A2 group): 105% | MT218 remaining ([2]; CYP2B6 group): 117% | MT218 remaining ([2]; CYP2C8 group): 101% | MT218 remaining ([2]; CYP2C9 group): 98.8% | MT218 remaining ([2]; CYP2C19 group): 105% | MT218 remaining ([2]; CYP2D6 group): 109% | MT218 remaining ([2]; CYP3A4 group): 99.1% | CNR ([3]; 0.02 mmol Gd/kg IV, 10 minutes postinjection): 2.67 ± 1.05 | CNR ([3]; 0.02 mmol Gd/kg IV, 30 minutes postinjection): 1.97 ± 0.67 | CNR ([3]; 0.04 mmol Gd/kg IV, 10 minutes postinjection): 5.94 ± 1.68 | CNR ([3]; 0.04 mmol Gd/kg IV, 30 minutes postinjection): 4.92 ± 0.79 | AUC [4, 6]: 10940 ng·h/mL | AUC [4, 7]: 27840 ng·h/mL | AUC [4, 8]: 58600 ng·h/mL | AUC [4, 9]: 11080 ng·h/mL | AUC [4, 10]: 28860 ng·h/mL | AUC [4, 11]: 53170 ng·h/mL | AUC Ratio ([4]; AUC(dose)/AUC(low dose), SD rat ♀, 0.04 mmol/kg): 1 | AUC Ratio ([4]; AUC(dose)/AUC(low dose), SD rat ♂, 0.04 mmol/kg): 1 | AUC Ratio ([4]; AUC(high dose)/AUC(low dose), SD rat ♀, 0.2 mmol/kg): 5.36 | AUC Ratio ([4]; AUC(high dose)/AUC(low dose), SD rat ♂, 0.2 mmol/kg): 4.80 | AUC Ratio ([4]; AUC(middle dose)/AUC(low dose), SD rat ♀, 0.1 mmol/kg): 2.55 | AUC Ratio ([4]; AUC(middle dose)/AUC(low dose), SD rat ♂, 0.1 mmol/kg): 2.61 | AUCINF [4, 6]: 11130 ng·h/mL | C0 [4, 6]: 75.09 µg/mL | Cl [4, 6]: 9.4683 mL/min/kg | MRT [4, 6]: 17.4 min | T1/2 [4, 6]: 16.8 min | Vz [4, 6]: 0.22422 L/kg | AUCINF [4, 7]: 28020 ng·h/mL | C0 [4, 7]: 158.07 µg/mL | Cl [4, 7]: 9.5898 mL/min/kg | MRT [4, 7]: 20.4 min | T1/2 [4, 7]: 19.2 min | Vz [4, 7]: 0.27335 L/kg | AUCINF [4, 8]: 58710 ng·h/mL | C0 [4, 8]: 209.22 µg/mL | Cl [4, 8]: 9.2098 mL/min/kg | MRT [4, 8]: 25.8 min | T1/2 [4, 8]: 19.2 min | Vz [4, 8]: 0.2564 L/kg | AUCINF [4, 9]: 11180 ng·h/mL | C0 [4, 9]: 49.09 µg/mL | Cl [4, 9]: 9.6403 mL/min/kg | MRT [4, 9]: 22.2 min | T1/2 [4, 9]: 18 min | Vz [4, 9]: 0.24309 L/kg | AUCINF [4, 10]: 29010 ng·h/mL | C0 [4, 10]: 115.85 µg/mL | Cl [4, 10]: 9.172 mL/min/kg | MRT [4, 10]: 24 min | T1/2 [4, 10]: 18.6 min | Vz [4, 10]: 0.24018 L/kg | AUCINF [4, 11]: 53230 ng·h/mL | C0 [4, 11]: 248.60 µg/mL | Cl [4, 11]: 9.855 mL/min/kg | MRT [4, 11]: 22.2 min | T1/2 [4, 11]: 18 min | Vz [4, 11]: 0.25524 L/kg | mean plasma elimination half-life (t1/2) ([4]; rats, 0.1 mmol/kg IV): 18.6 min | AUC [5, 12]: 38160 ng·h/mL | AUC [5, 13]: 93960 ng·h/mL | AUC [5, 14]: 138990 ng·h/mL | AUC [5, 15]: 34800 ng·h/mL | AUC [5, 16]: 89520 ng·h/mL | AUC [5, 17]: 156540 ng·h/mL | AUC Ratio ([5]; AUC(dose)/AUC(low dose), beagle dog ♀, 0.04 mmol/kg): 1 | AUC Ratio ([5]; AUC(dose)/AUC(low dose), beagle dog ♂, 0.04 mmol/kg): 1 | AUC Ratio ([5]; AUC(high dose)/AUC(low dose), beagle dog ♀, 0.2 mmol/kg): 3.64 | AUC Ratio ([5]; AUC(high dose)/AUC(low dose), beagle dog ♂, 0.2 mmol/kg): 4.50 | AUC Ratio ([5]; AUC(middle dose)/AUC(low dose), beagle dog ♀, 0.1 mmol/kg): 2.46 | AUC Ratio ([5]; AUC(middle dose)/AUC(low dose), beagle dog ♂, 0.1 mmol/kg): 2.57 | AUCINF [5, 12]: 38470 ng·h/mL | C0 [5, 12]: 59.33 µg/mL | Cl [5, 12]: 2.734 mL/min/kg | MRT [5, 12]: 58.2 min | T1/2 [5, 12]: 44.4 min | Vz [5, 12]: 0.17599 L/kg | AUCINF [5, 13]: 94170 ng·h/mL | C0 [5, 13]: 146.59 µg/mL | Cl [5, 13]: 2.794 mL/min/kg | MRT [5, 13]: 57.6 min | T1/2 [5, 13]: 40.2 min | Vz [5, 13]: 0.16108 L/kg | AUCINF [5, 14]: 139150 ng·h/mL | C0 [5, 14]: 268.10 µg/mL | Cl [5, 14]: 3.7757 mL/min/kg | MRT [5, 14]: 47.4 min | T1/2 [5, 14]: 37.8 min | Vz [5, 14]: 0.20593 L/kg | AUCINF [5, 15]: 34940 ng·h/mL | C0 [5, 15]: 50.97 µg/mL | Cl [5, 15]: 3.0033 mL/min/kg | MRT [5, 15]: 60.6 min | T1/2 [5, 15]: 45.6 min | Vz [5, 15]: 0.19708 L/kg | AUCINF [5, 16]: 89780 ng·h/mL | C0 [5, 16]: 149.33 µg/mL | Cl [5, 16]: 2.9287 mL/min/kg | MRT [5, 16]: 57 min | T1/2 [5, 16]: 42 min | Vz [5, 16]: 0.17773 L/kg | AUCINF [5, 17]: 156900 ng·h/mL | C0 [5, 17]: 286.90 µg/mL | Cl [5, 17]: 3.367 mL/min/kg | MRT [5, 17]: 52.8 min | T1/2 [5, 17]: 41.4 min | Vz [5, 17]: 0.20164 L/kg | mean plasma elimination half-life (t1/2) ([5]; dogs, 0.1 mmol/kg IV): 41.4 min | NOAEL (beagle dogs; dog, single dosing): not established | mortality or moribundity (beagle dogs; dogs, any dose group, up to 0.70 mmol/kg/d): no mortality or morbidity; also recorded: No mortality or moribundity | clinical observations (body weight, food consumption, temperature, ophthalmoscopy, hematology, coagulation, clinical chemistry, urinalysis) (beagle dogs; dogs, any dose level): No MT218-related changes | pathological findings (beagle dogs; dogs, both sexes, repeated 0.21 mmol/kg/d and 0.70 mmol/kg/d): reversible renal tubule degeneration | NOAEL (beagle dogs; dogs, repeated daily IV dose for 14 days): 0.07 mmol/kg/day | pathological findings (beagle dogs; dogs, repeated low doses 0.07 mmol/kg/d): No renal abnormality | pathological findings (beagle dogs; dogs, single dose 0.70 mmol/kg, no longer evident on day 15): mild bilateral tubule degeneration of proximal and distal tubules | clinical signs during the dosing period (beagle dogs; dogs, single- and repeated-medium and high-dose groups, disappeared after dosing completion): Sporadic symptoms of emesis, retching, and salivation | accumulation ratio AUC0–24h (D14)/AUC0–24h (D1) of Gd (beagle dogs; female dogs, high dose 0.70 mmol/kg/d IV): 1.00 | accumulation ratio AUC0–24h (D14)/AUC0–24h (D1) of Gd (beagle dogs; female dogs, low dose 0.07 mmol/kg/d IV): 0.91 | accumulation ratio AUC0–24h (D14)/AUC0–24h (D1) of Gd (beagle dogs; female dogs, medium dose 0.21 mmol/kg/d IV): 0.99 | accumulation ratio AUC0–24h (D14)/AUC0–24h (D1) of Gd (beagle dogs; male dogs, high dose 0.70 mmol/kg/d IV): 1.02 | accumulation ratio AUC0–24h (D14)/AUC0–24h (D1) of Gd (beagle dogs; male dogs, low dose 0.07 mmol/kg/d IV): 0.92 | accumulation ratio AUC0–24h (D14)/AUC0–24h (D1) of Gd (beagle dogs; male dogs, medium dose 0.21 mmol/kg/d IV): 1.07
